An excerpt weighted towards active compounds, which were near 3.8% of everything screened.
MrgX1 agonist = human MrgX1 receptor agonism, primary screen; Q96LB2; MrgX1-HEK293 cells, Fluo-4 calcium fluorescence, agonist mode; active compounds read high; B-score at 10 µM; 310,000 tested, 0.44% active; AID 588627;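 active = calcium response B-score plate-corrected fluorescence ratio at least 3 library SD, with starting fluorescence B-score inside 5 SD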
Target sequence (Q96LB2 whole entry, looked up): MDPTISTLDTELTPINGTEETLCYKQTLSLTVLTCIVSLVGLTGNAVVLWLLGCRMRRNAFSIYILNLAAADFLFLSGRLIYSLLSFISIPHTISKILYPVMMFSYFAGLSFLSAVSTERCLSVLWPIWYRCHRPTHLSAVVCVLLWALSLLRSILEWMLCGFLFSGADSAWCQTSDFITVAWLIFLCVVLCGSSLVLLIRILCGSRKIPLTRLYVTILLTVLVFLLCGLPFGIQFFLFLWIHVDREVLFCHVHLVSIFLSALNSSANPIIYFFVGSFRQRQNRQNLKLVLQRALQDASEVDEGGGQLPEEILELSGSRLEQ
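Test system: HEK293 cells stably expressing human MrgX1 receptor; Input: fifteen thousand cells per well; Dosing: compound delivered in addition one of three; Schedule: overnight seeding, then 1 h dark dye loading; Technique: Fluo-4 NW calcium fluorescence; Measure: B-scored fluorescence response ratio; Controls: positive and negative controls per plate.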
RGS4 inh = human RGS4 inhibition; P49798; HEK293 M3R/RGS4 inducible, Fluo-4 calcium flux; active compounds read high; triggered by carbachol at its EC20; B-score at 10 µM; 310,000 tested, 0.45% active; AID 463165;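 active = B-score, a plate-corrected calcium signal, over three deviations above library mean, with baseline fluorescence within five deviations of library mean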;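 also: RGS4 expression induced by doxycycline in cells with stable M3 receptor; B-score is computed from the integrated fluorescence ratio over baseline after carbachol; higher B-score means a larger calcium signal and so more RGS4 inhibition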
Target sequence (P49798 whole entry, looked up): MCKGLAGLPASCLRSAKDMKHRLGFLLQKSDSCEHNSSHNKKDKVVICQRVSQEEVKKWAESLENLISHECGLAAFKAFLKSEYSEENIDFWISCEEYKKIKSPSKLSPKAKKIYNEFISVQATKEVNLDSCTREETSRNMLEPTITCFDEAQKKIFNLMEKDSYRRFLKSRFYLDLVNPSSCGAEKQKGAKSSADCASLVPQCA
Hep lipid drop = modulators of hepatic lipid droplet formation; AML12 mouse hepatocytes, oleate lipid droplets, BODIPY imaging; inhibition, % at 6.5 µM; 240,000 tested, 0.4% active; AID 1656;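 active = lipid droplet intensity inhibited by at least 50%, with more than 500 cells counted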
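Assay system: AML12 mouse liver cells | Compound: 6.5 µM single-point dosing | Schedule: Overnight exposure | Technique: Fluorescence imaging, 20x objective, two fields per well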
RGS4 pot = potentiators or activators of RGS4 | HEK293 M3R/inducible RGS4, carbachol calcium flux Fluo4; active compounds read low | B-score at 10 µM | 310,000 tested, 0.92% active | AID 463111;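 active = B-score of the integrated calcium signal more than 4 SD below the library mean, with starting fluorescence not abnormally high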;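 also: negative B-score means reduced calcium response which marks RGS4 activation or potentiation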
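Assay system: HEK293 FlpIn-TREx cells, stable M3R, doxycycline-inducible RGS4 / Probe or stimulus: carbachol, ECmax concentration / Times: overnight RGS4 induction, 30 min dye load 37 °C, 20 min compound RT / Signal: kinetic calcium fluorescence imaging with Fluo4-AM dye, 2 µM / Measure: Agonist-evoked peak-minus-minimum fluorescence over baseline, integrated ratio, B score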
MrgX1 allo act = allosterically activates human MrgX1 receptor signaling | B-score at 10 µM | AID 588675 | 310,000 tested, 0.63% active | MrgX1-HEK293, Fluo-4 calcium flux, FDSS; active compounds read high | Q96LB2;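 active = plate-corrected calcium response at least 3 library SD above typical, normal starting fluorescence, not activating the receptor alone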;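 also: compound read alongside a low EC10 to EC30 dose of BAM8-22 agonist; peak minus trough fluorescence over baseline measured at the second addition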
MrgX1 antagonist = blocks BAM8-22 activation of human MrgX1 receptor; MRGX1-HEK293 calcium flux, Fluo-4, BAM8-22 antagonism; active compounds read low; AID 588676; 310,000 tested, 1.3% active; Q96LB2; B-score at 10 µM;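 active = calcium-response B-score plate-corrected more than 3 library SD below zero, starting fluorescence within 5 deviations, no agonist response on first addition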;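 also: peak minus trough fluorescence over baseline after final BAM8-22 challenge near maximal dose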
RGS4 act valid = RGS4 activation, validation assay; shares compounds with RGS4 pot; HEK293 M3R/RGS4 inducible, carbachol calcium flux Fluo4; inhibition, % at 10 µM; 1,100 tested, 89% active; AID 602282;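 active = inhibition above 3 SD of the buffer control wells, cut at about 41% in these data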;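 also: signal is the integrated peak-minus-minimum Fluo4 fluorescence over baseline ratio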
M3R Ca counter = RGS4 activator counter-screen hit in non-induced cells | inhibition, % at 10 µM | HEK293 M3R non-induced RGS4, Fluo4 calcium flux; after carbachol challenge at its EC90 | 1,100 tested, 82% active | shares compounds with RGS4 pot;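 active = inhibition exceeding 3 SD of buffer-only control wells, cut at about 26% in these data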;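 also: percent drop in integrated peak-minus-baseline over baseline Fluo4 ratio after carbachol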
* marks the source's active call; other numbers are inactive results; i = inactive; nt = no result given.

SMILES | MrgX1 agonist | RGS4 inh | Hep lipid drop | RGS4 pot | MrgX1 allo act | MrgX1 antagonist | RGS4 act valid | M3R Ca counter
C[C@H](NC(=O)c1ccco1)C(=O)Nc1ccc(C#N)cc1 | i | i | -0.2 | i | i | i | nt | nt
CCC(CC)CN1C(N(C)C)=NC[C@@H]1CC(C)C | i | nt | nt | nt | i | i | nt | nt
CN(C)S(=O)(=O)c1cccc(NC(=O)c2cc(=O)[nH]c3ccccc23)c1 | i | i | nt | i | i | i | nt | nt
CN(C)CCCOC(=O)C1c2ccccc2Oc2ccccc21 | i | i | -3.7 | -8.46* | i | i | 92.0* | 90.8*
CCOC(=O)c1oc2ccc(CNC3CCCCC3)c(Cl)c2c1C | i | i | -19.8 | -7.8* | i | i | 93.5* | 92.3*
C=CCn1c(SCC(=O)N2CCc3ccccc3C2)nc2sc(C)c(C)c2c1=O | i | i | -30.5 | -7.89* | i | i | 85.0* | 58.3*
COC(=O)c1cc(NC(=O)CSc2nnc(N)s2)ccc1Cl | i | i | 2.6 | -14.1* | i | i | 0.0 | 0.0
CC(C)CSC1=NSC2=NC(=O)/C(=C\c3coc4ccccc4c3=O)C(=N)N12 | i | i | -2.7 | -12.1* | i | i | 98.5* | 99.8*
CCCCn1c(-c2csc(CC)c2)n[nH]c1=S | i | i | 9.4 | -8* | i | i | 87.5* | 54.8*
Nc1nc(Cl)cc(N2CCCC2)n1 | i | i | 9.8 | i | i | i | nt | nt
CCC(Oc1ccc(F)cc1)C(=O)N1CCCCCCC1 (stereo not drawn) | i | i | -5.2 | i | i | i | nt | nt
COc1cc(/C=C/C(=O)OCC(=O)N2CCc3ccccc3C2)ccc1O | i | i | -9.8 | i | i | i | nt | nt
Cc1ccc(C)c(NC(=O)CSc2nnc3n2CCCCC3)c1 | i | i | -103.5 | i | i | i | nt | nt
Cn1nc(C(F)(F)F)c2cc(NC(=O)OCc3ccc(F)cc3)sc21 | i | i | nt | -7.88* | i | i | 74.5* | 83.8*
CCn1c(/C=C/c2ccc(F)cc2)nc2ccccc2c1=O | i | i | -4.4 | i | i | i | nt | nt
COc1ccc(C)cc1S(=O)(=O)N1CCN(C(=O)c2ncoc2-c2ccc(C)cc2)CC1 | i | i | 1.7 | -8.18* | i | i | 82.0* | 31.8*
CCn1ncc(CN2CCCC(C(=O)c3cccc(OC(C)C)c3)C2)c1C (stereo not drawn) | i | i | -12.3 | -10.4* | i | i | 83.5* | 38.3*
O=C(N/N=C/c1ccncc1)c1cccc(NC(=O)c2ccc(Cl)cc2)c1 | i | i | 0.5 | i | i | i | nt | nt
CCOC1(OCC)N=C(N)C2(C#N)C(c3ccc(NC(C)=O)cc3)C12C#N (stereo not drawn) | i | i | nt | i | i | i | nt | nt
COc1c(-c2ccc([N+](=O)[O-])cc2[N+](=O)[O-])c(=O)n(C)c(=O)n1C | i | i | -6.1 | i | i | i | nt | nt
N#CC1=C(N)Oc2n[nH]c(-c3cccnc3)c2C1c1ccc([N+](=O)[O-])o1 (stereo not drawn) | i | i | 8.9 | i | i | i | nt | nt
COc1ccc(NC(=O)C2CCN(S(=O)(=O)c3cn(C)nc3C)CC2)cc1 | i | i | -7.6 | i | i | i | nt | nt
COc1ccccc1-c1cn[nH]c1-c1ccc(OCC(=O)NN)cc1O | i | i | nt | i | i | i | nt | nt
S=C(NCC1CCCCC1)Nc1ccc(Oc2ccccc2)cc1 | i | i | -2.0 | -7.61* | i | i | 93.0* | 59.8*
CCN(CC)CCNC(=O)c1ccc2c(=O)n(C3CCCC3)c(=S)[nH]c2c1 | i | i | nt | -8.4* | i | i | 92.0* | 73.3*
SMILES | MrgX1 agonist | RGS4 inh | Hep lipid drop | RGS4 pot | MrgX1 allo act | MrgX1 antagonist | RGS4 act valid | M3R Ca counter
COc1ccc(N(CC(=O)Nc2ccccc2C(=O)NCCc2ccccc2)S(C)(=O)=O)cc1OC | i | i | 6.1 | i | i | i | nt | nt
Cc1ccc2n(n1)c(=O)c(Cc1ccccc1)c([O-])[n+]2-c1ccccc1 | i | i | -54.8 | i | i | i | nt | nt
O=C(NC1CC2CCCC(C1)N2Cc1ccccc1)C1CCCCC1 (stereo not drawn) | i | i | -0.3 | -9.86* | i | i | 59.5* | 0.0
Cc1cc(=O)n2nc(N3CCCC(C(=O)N4CCOCC4)C3)sc2n1 (stereo not drawn) | i | nt | -4.6 | nt | i | i | nt | nt
CNCCCCOc1ccccc1-c1ccccc1 | i | i | 20.7 | -8.77* | i | i | 85.0* | 83.8*
C=CCSC(=C(C#N)C#N)c1cc2c([nH]1)CCCC2 | i | i | -4.8 | -9.2* | i | i | 89.5* | 31.8*
CN1CCN(/C=N/c2sc3c(c2C#N)CCCCC3)CC1 | i | i | nt | i | i | i | nt | nt
S=C1N(c2ccccc2)C(c2ccc(Br)cc2)N2CCCN12 (stereo not drawn) | i | i | 7.0 | -10.7* | i | i | 94.0* | 90.3*
CSc1ccc(S(=O)(=O)N2CCC(C(=O)Nc3ccc(C(N)=O)cc3)CC2)cc1 | i | i | 25.6 | i | i | i | nt | nt
COC(=O)C1=C(C)N(C)C(=O)NC1c1ccc(C)cc1 (stereo not drawn) | i | i | nt | i | i | i | nt | nt
C=C1C(=O)O[C@H]2C[C@]3(C)C([C@@H](OC(=O)/C(C)=C/C)[C@H]12)[C@](C)(O)CC[C@H]3O (stereo partly drawn) | i | i | -1.4 | i | i | i | nt | nt
Cc1cccc(OC(=O)Cn2c(C(F)(F)F)nc3ccccc32)c1 | i | i | nt | i | i | i | nt | nt
CSc1nc2ccccc2n1Cc1c(Cl)cccc1Cl | i | i | 8.6 | -8.41* | i | i | 95.0* | 86.3*
CN1CCCC(CC2Oc3ccccc3Sc3ccccc32)C1 (stereo not drawn) | i | i | -10.1 | -9.11* | i | i | 93.0* | 91.8*
Cc1ccc(C(C)C)c(OCCCNCc2cccnc2)c1 | i | i | 7.3 | -8.7* | i | i | 91.5* | 59.8*
Cc1ccc(C(=O)NC(=S)Nc2ccc(CN3CCCCC3)cc2)c(C)c1 | i | i | 7.8 | -7.6* | i | i | 82.0* | 83.8*
N=c1n(Cc2ccc(Cl)cc2)c2ccccc2n1CC(O)COc1ccccc1 (stereo not drawn) | i | i | -13.9 | i | i | i | nt | nt

Compound activity (PubChem BioAssay)
